The results in this text go back to ChEMBL document CHEMBL3525903 (Drug Metab Dispos, 2013).

A value given as a limit tells only on which side of the number the result lay.

Data set [1] concerns the target ATP-binding cassette sub-family C member 2 (Homo sapiens, UniProt Q92887). Nature of the data set: Inhibition of human MRP2 expressed in MDCK2 cells assessed as reduction of [3H]E217betaG substrate transport up to 100 uM by liquid scintillation counting. The format is ADME, cell-based. As to conditions: mdck-ii; call rule not given here. An outline of the steps:
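Membrane vesicles made from MDCKII cells expressing BCRP or MRP2, and from parental cells (1 μg/μL protein). Run in Tris-sucrose buffer, pH 7.4, with 10 mM MgCl2, creatine phosphokinase and ATP, or AMP as control. Substrates: 0.035 μM [3H]E-sul for BCRP, 2 min; 0.033 μM [3H]E217βG for MRP2, 5 min; both at 37 °C. Stopped ice-cold, filtered, and counted by scintillation.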

Data set [2] has as its system P-glycoprotein. Nature of the data set: Permeability assessed as human P-glycoprotein-mediated of transport of basolateral to apical side expressed in pig LLC-PK1 cells by Transwell experiment/liquid scintillation counting. The format is ADME, cell-based.
For data set [3], the system named is P-glycoprotein. Nature of the data set: Permeability assessed as human P-glycoprotein-mediated transport of apical to basolateral side in pig LLC-PK1 cells by measuring nontransporter-related passive membrane permeability by Transwell experiment/liquid scintillation counting. As to conditions: read-out: permeability. In kind it is ADME, cell-based.
The test system of data set [4] is P-glycoprotein. Nature of the data set: Permeability assessed as human P-glycoprotein-mediated active membrane transport by measuring apical to basolateral side expressed in pig LLC-PK1 cells by Transwell experiment/liquid scintillation counting. Conditions: read-out: permeability. The format is ADME, cell-based.
In data set [5] the test system is P-glycoprotein. Nature of the data set: Permeability assessed as human P-glycoprotein-mediated transport across basolateral to apical side expressed in pig LLC-PK1 cells at 500 uM by liquid scintillation counting. In kind it is ADME, cell-based.
The test system of data set [6] is P-glycoprotein. Nature of the data set: Permeability assessed as human P-glycoprotein-mediated transport across apical to basolateral side expressed in pig LLC-PK1 cells at 2 uM by liquid scintillation counting. In kind it is ADME, cell-based.
A short description of data set [7]: Drug uptake in human intestine at 5 mg, po. In kind it is ADME, tissue-based. As to conditions: in vivo.
A short description of data set [8]: Inhibition of human P-glycoprotein expressed in pig LLC-PK1 cells assessed as reduction of [3H]digoxin substrate transport from basolateral to apical side by liquid scintillation counting. In kind it is ADME, cell-based.
Data set [9] is described as follows: Maximal inhibition of human P-glycoprotein expressed in pig LLC-PK1 cells assessed as reduction of [3H]digoxin substrate transport at 100 uM by liquid scintillation counting. Conditions: llc-pk1, 100 µM. The format is ADME, cell-based. An outline of the steps:
(§1)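 P-gp-expressing and parental LLC-PK1 monolayers were grown on transwell inserts for 6–7 days to confluence and switched to serum-free M199 1 h before assay. [3H]digoxin was given apical-to-basal or basal-to-apical, with inhibitor in both chambers, at 37 °C, solvent ≤0.5%. Receiver samples were scintillation-counted and Papp taken from the linear phase. Results are % of control BtoA transport, mean ± S.D., n≥3.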

Data set [10] can be described thus: Inhibition of human P-glycoprotein expressed in pig LLC-PK1 cells assessed as reduction of [3H]digoxin substrate transport by liquid scintillation counting. The format is ADME, cell-based. An outline of the steps: as §1
Data set [11] addresses T1, Solute carrier organic anion transporter family member 1B1 (Homo sapiens, UniProt Q9Y6L6).
T1 sequence (Q9Y6L6 whole entry): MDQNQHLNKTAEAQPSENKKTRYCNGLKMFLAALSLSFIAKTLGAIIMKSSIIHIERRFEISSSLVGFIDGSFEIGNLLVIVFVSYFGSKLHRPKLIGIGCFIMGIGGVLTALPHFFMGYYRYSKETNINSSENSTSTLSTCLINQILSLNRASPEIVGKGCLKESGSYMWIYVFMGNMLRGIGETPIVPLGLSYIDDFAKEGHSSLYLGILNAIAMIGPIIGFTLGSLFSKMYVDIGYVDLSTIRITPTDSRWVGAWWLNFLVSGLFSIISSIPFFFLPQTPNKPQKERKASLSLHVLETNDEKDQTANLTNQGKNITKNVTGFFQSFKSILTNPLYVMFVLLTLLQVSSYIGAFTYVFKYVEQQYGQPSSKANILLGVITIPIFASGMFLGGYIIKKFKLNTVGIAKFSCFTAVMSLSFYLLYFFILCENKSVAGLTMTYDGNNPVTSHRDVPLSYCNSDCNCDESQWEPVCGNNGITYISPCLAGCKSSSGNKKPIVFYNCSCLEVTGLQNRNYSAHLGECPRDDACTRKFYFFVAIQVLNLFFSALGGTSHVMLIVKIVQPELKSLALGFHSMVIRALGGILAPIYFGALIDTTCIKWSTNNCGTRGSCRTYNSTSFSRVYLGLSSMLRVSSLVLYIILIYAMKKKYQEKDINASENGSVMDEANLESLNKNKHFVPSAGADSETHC
Nature of the data set: Inhibition of OATP1B1 (unknown origin) expressed in HEK293 cells assessed as reduction of [3H]E217betaG substrate uptake at 100 uM by liquid scintillation counting. The format is ADME, cell-based. Conditions: hek293, 100 µM. An outline of the steps: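 HEK293 cells transiently transfected with OAT, OATP or OCT plasmid (FuGENE6; 24 h, then 24 h more with sodium butyrate), or stable OCTN1/OCTN2 lines; vector-transfected cells as control. Washed, preincubated 15–60 min at 37 °C in modified Krebs-Henseleit/25 mM HEPES buffer. Uptake of radiolabelled substrate, 100 µM inhibitor. Cells lysed in NaOH and counted by scintillation; counts normalised to medium radioactivity and Lowry protein; vector uptake subtracted.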

The target of data set [12] is T1, Solute carrier organic anion transporter family member 1B1. Nature of the data set: Inhibition of OATP1B1 (unknown origin) expressed in HEK293 cells assessed as reduction of [3H]E217betaG substrate uptake by liquid scintillation counting. In kind it is ADME, cell-based.
Data set [13] has as its system P-glycoprotein. Nature of the data set: Permeability assessed as human P-glycoprotein-mediated transport across basolateral to apical side expressed in pig LLC-PK1 cells at 2 uM by liquid scintillation counting. In kind it is ADME, cell-based.
Data set [14] addresses T2, Organic anion transporter 3 (Homo sapiens, UniProt Q8TCC7).
T2 sequence (Q8TCC7 whole entry): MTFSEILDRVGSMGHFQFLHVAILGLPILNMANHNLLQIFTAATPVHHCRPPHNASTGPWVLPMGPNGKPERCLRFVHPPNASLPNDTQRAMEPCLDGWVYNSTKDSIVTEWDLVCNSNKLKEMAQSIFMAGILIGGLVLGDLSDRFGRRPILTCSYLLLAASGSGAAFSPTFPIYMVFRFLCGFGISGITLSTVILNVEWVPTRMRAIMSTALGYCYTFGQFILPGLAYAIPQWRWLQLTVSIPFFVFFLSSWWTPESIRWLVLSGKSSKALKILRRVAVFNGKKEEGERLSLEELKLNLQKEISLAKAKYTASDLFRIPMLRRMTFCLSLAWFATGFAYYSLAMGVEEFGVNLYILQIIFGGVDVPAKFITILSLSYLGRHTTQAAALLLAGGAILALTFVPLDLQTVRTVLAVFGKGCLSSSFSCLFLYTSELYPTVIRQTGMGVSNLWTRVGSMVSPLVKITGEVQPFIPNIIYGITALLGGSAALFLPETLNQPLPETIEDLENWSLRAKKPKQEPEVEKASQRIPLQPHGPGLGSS
Nature of the data set: Inhibition of OAT3 (unknown origin) expressed in HEK293 cells assessed as reduction of [3H]E-sul substrate uptake by liquid scintillation counting. The format is ADME, cell-based.

ATP-binding cassette sub-family C member 2, sequence (Q92887 whole entry): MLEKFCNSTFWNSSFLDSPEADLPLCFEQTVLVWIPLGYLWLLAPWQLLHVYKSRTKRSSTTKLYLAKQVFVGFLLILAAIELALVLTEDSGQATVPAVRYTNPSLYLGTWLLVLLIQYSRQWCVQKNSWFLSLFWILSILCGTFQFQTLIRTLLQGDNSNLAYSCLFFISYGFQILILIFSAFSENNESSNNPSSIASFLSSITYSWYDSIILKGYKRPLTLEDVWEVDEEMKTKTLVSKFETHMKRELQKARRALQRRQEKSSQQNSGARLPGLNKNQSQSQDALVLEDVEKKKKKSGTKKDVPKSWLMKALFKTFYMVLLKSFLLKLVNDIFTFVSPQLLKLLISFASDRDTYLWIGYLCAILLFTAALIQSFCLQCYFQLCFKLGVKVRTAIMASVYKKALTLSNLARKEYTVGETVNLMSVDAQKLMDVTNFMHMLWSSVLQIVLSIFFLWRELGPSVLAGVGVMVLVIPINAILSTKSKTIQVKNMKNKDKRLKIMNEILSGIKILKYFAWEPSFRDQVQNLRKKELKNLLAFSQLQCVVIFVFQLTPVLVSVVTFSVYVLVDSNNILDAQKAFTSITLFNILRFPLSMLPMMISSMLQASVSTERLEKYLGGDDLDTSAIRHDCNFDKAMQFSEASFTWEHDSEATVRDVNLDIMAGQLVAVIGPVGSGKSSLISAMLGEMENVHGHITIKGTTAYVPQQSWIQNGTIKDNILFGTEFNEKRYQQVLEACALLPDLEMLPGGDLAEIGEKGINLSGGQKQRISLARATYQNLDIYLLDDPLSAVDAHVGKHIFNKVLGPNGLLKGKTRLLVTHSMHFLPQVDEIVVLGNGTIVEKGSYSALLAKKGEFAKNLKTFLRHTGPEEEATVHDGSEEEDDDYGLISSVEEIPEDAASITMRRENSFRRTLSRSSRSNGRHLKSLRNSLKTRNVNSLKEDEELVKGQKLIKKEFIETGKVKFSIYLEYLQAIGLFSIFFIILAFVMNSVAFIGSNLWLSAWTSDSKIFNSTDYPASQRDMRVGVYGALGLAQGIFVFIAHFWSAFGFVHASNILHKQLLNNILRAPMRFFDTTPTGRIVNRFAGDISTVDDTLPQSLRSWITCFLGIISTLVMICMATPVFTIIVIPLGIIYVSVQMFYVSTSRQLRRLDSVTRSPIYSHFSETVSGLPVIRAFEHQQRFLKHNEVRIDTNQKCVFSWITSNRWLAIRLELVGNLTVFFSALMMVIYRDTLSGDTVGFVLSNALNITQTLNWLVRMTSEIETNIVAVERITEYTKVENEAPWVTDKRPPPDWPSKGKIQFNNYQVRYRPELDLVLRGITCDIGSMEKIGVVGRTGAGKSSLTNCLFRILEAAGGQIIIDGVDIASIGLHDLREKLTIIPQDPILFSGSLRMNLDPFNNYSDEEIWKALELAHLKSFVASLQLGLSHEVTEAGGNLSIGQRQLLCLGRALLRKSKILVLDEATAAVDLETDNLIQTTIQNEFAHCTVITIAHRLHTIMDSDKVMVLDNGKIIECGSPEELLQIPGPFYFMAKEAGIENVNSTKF

Usually Km stands for the substrate concentration at which the rate is half of its maximum. For orientation: Papp B→A means how fast a substance crosses the layer from the basolateral side. Broadly, the IC50 is the concentration at which inhibition is half-maximal. On to `CC#CCn1c(N2CCC[C@@H](N)C2)nc2c1c(=O)n(Cc1nc(C)c3ccccc3n1)c(=O)n2C` [LINAGLIPTIN], for which the “inhibition (INH)” value in data set [1] was “Not Active”; in data set [9], “Active”; in data set [10], “Dose-dependent effect”; in [11] it was 35.5%. Further, the Km with P-glycoprotein [2] is 154 µM. Also, the Papp A→B was determined as 27.3 ×10⁻⁶ cm/s with P-glycoprotein [3] and 25.1 ×10⁻⁶ cm/s with P-glycoprotein [4]. For the same molecule, the Papp B→A at 500 µM in the data set on P-glycoprotein [5] amounted to 15.7 ×10⁻⁶ cm/s. Also, in the data set with P-glycoprotein [6], the Papp A→B at 2 µM worked out at 4.21 ×10⁻⁶ cm/s. The same molecule returned a Drug uptake in [7] of 42.3 µM. Also, the IC50 in data set [8] was 66.1 µM; in data set [12] it was greater than 100 µM; in data set [14], greater than 100 µM. Moreover, the Papp B→A at 2 µM in the data set on P-glycoprotein [13] came to 39.4 ×10⁻⁶ cm/s.
